Measurements reported in ChEMBL document CHEMBL2146472, “Identification and development of the 1,4-benzodiazepin-2-one and quinazoline-2,4-dione scaffolds as submicromolar inhibitors of HAT” (2012).
In brackets after ≈: the same amount, converted by molar mass. Activity calls are given as the source filed them. The calls are words filed in the database; no cut-off is given here.

Test system: Trypanosoma brucei brucei
Assay: Antitrypanosomal activity against bloodstream form of Trypanosoma brucei brucei S427 after 48 hrs by Alamar Blue assay
Assay type: functional
Details: not given
How it was run: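 T. b. brucei S427 cultured in HMI-9 with 20% […] FCS, 37 °C, 5% CO2. Compounds from 0.1 M DMSO stocks diluted in HMI-9 (top wells 50, 200 or 400 μM), serially diluted; cells added at 2 × 10⁴ cells/mL. 48 h incubation, then resazurin (Alamar Blue) for further 24 h; fluorescence ex 530/em 590 nm. MIC determined in duplicate.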

MIC	Structure (SMILES)
inactive	CN1C(=O)CN(CC2CCNCC2)C(=O)c2cc(Cl)ccc21
inactive	O=C(O)CN1C(=O)CN(CC2CCCCC2)C(=O)c2ccccc21
inactive	C=CCN1C(=O)CN(CC2CCNCC2)C(=O)c2ccccc21
inactive	O=C(O)CN1C(=O)CN(CC2CCCCC2)C(=O)c2cc(Cl)ccc21
inactive	CN1C(=O)CN(CC2CCNCC2)C(=O)c2ccccc21

Same assay, conditions: S427, 48 h

Structure (SMILES)	MIC [µM]
O=C1c2ccccc2N(Cc2ccccc2-c2ccccc2)C(=O)CN1CC1CCCCC1	125 (≈ 54.8 µg/mL)
O=C1c2cc(Cl)ccc2N(CC2CC2)C(=O)CN1CC1CCCCC1	31.2 (≈ 11.3 µg/mL)
O=c1c2cc(Cl)ccc2n(Cc2ccccc2)c(=O)n1CC1CCCCC1	62.5 (≈ 23.9 µg/mL)
O=C1c2cc(Cl)ccc2N(Cc2ccccc2)C(=O)CN1CC1CCNCC1	125 (≈ 49.7 µg/mL)
O=c1c2cc(Cl)ccc2n(Cc2ccccc2-c2ccccc2)c(=O)n1CC1CCCCC1	62.5 (≈ 28.7 µg/mL)
C=CCN1C(=O)CN(CC2CCCCC2)C(=O)c2ccccc21	125 (≈ 39.1 µg/mL)
CCCN1C(=O)CN(CC2CCCCC2)C(=O)c2ccccc21	62.5 (≈ 19.7 µg/mL)
C=CCN1C(=O)CN(CC2CCCCC2)C(=O)c2cc(Cl)ccc21	62.5 (≈ 21.7 µg/mL)
O=C1c2ccccc2N(Cc2ccccc2)C(=O)CN1CC1CCCCC1	31.2 (≈ 11.3 µg/mL)
CCCCN1C(=O)CN(CC2CCNCC2)C(=O)c2ccccc21	62.5 (≈ 20.6 µg/mL)
Cn1c(=O)n(CC2CCCCC2)c(=O)c2ccccc21	62.5 (≈ 17 µg/mL)
CCOC(=O)CN1C(=O)CN(CC2CCCCC2)C(=O)c2cc(Cl)ccc21	62.5 (≈ 24.6 µg/mL)
C=CCN1C(=O)CN(CC2CCNCC2)C(=O)c2cc(Cl)ccc21	250 (≈ 87 µg/mL)
O=c1c2cc(Cl)ccc2n(Cc2ccc(-c3ccccc3)cc2)c(=O)n1CC1CCCCC1	125 (≈ 57.4 µg/mL)
CN1C(=O)CN(CC2CCCCC2)C(=O)c2ccccc21	125 (≈ 35.8 µg/mL)
CCN1C(=O)CN(CC2CCCCC2)C(=O)c2ccccc21	62.5 (≈ 18.8 µg/mL)
CCCCN1C(=O)CN(CC2CCCCC2)C(=O)c2ccccc21	31.2 (≈ 10.3 µg/mL)
CCN1C(=O)CN(CC2CCCCC2)C(=O)c2cc(Cl)ccc21	62.5 (≈ 20.9 µg/mL)
CCCCN1C(=O)CN(CC2CCNCC2)C(=O)c2cc(Cl)ccc21	250 (≈ 91 µg/mL)
O=C1c2ccccc2N(CC2CC2)C(=O)CN1CC1CCCCC1	62.5 (≈ 20.4 µg/mL)
CCOC(=O)Cn1c(=O)n(CC2CCCCC2)c(=O)c2cc(Cl)ccc21	250 (≈ 94.7 µg/mL)
CCCCn1c(=O)n(CC2CCCCC2)c(=O)c2cc(Cl)ccc21	62.5 (≈ 21.8 µg/mL)
O=C1c2ccccc2N(Cc2ccccc2)C(=O)CN1CC1CCNCC1	250 (≈ 90.9 µg/mL)
CCOC(=O)CN1C(=O)CN(CC2CCCCC2)C(=O)c2ccccc21	125 (≈ 44.8 µg/mL)
CC(C)(C)OC(=O)N1CCC(Cn2c(=O)c3ccccc3n(Cc3ccccc3-c3ccccc3)c2=O)CC1	125 (≈ 65.7 µg/mL)
CN1C(=O)CN(CC2CCCCC2)C(=O)c2cc(Cl)ccc21	62.5 (≈ 20.1 µg/mL)
CC(C)(C)OC(=O)N1CCC(Cn2c(=O)c3cc(Cl)ccc3n(Cc3ccc(-c4ccccc4)cc3)c2=O)CC1	125 (≈ 70 µg/mL)
O=C1c2ccccc2N(Cc2ccccc2-c2ccccc2)C(=O)CN1CC1CCNCC1	31.2 (≈ 13.7 µg/mL)
CC(C)(C)OC(=O)N1CCC(Cn2c(=O)c3cc(Cl)ccc3n(Cc3ccccc3)c2=O)CC1	62.5 (≈ 30.2 µg/mL)

Next, values leading:

MIC [µM]	Structure (SMILES)
31.2 (≈ 10.8 µg/mL)	CCOC(=O)Cn1c(=O)n(CC2CCCCC2)c(=O)c2ccccc21
15.6 (≈ 5.44 µg/mL)	O=c1c2ccccc2n(Cc2ccccc2)c(=O)n1CC1CCCCC1
3.9 (≈ 1.66 µg/mL)	O=c1c2ccccc2n(Cc2ccccc2-c2ccccc2)c(=O)n1CC1CCNCC1
7.8 (≈ 3.7 µg/mL)	O=C1c2cc(Cl)ccc2N(Cc2ccccc2-c2ccccc2)C(=O)CN1CC1CCNCC1
31.2 (≈ 10.9 µg/mL)	CCCN1C(=O)CN(CC2CCCCC2)C(=O)c2cc(Cl)ccc21
15.6 (≈ 5.99 µg/mL)	O=c1c2cc(Cl)ccc2n(Cc2ccccc2)c(=O)n1CC1CCNCC1
31.2 (≈ 8.93 µg/mL)	CCn1c(=O)n(CC2CCCCC2)c(=O)c2ccccc21
7.8 (≈ 3.31 µg/mL)	O=c1c2ccccc2n(Cc2ccccc2-c2ccccc2)c(=O)n1CC1CCCCC1
0.97 (≈ 0.446 µg/mL)	O=c1c2cc(Cl)ccc2n(Cc2ccc(-c3ccccc3)cc2)c(=O)n1CC1CCNCC1
7.8 (≈ 4.37 µg/mL)	CC(C)(C)OC(=O)N1CCC(Cn2c(=O)c3cc(Cl)ccc3n(Cc3ccccc3-c3ccccc3)c2=O)CC1
31.2 (≈ 9.57 µg/mL)	Cn1c(=O)n(CC2CCCCC2)c(=O)c2cc(Cl)ccc21
0.97 (≈ 0.446 µg/mL)	O=c1c2cc(Cl)ccc2n(Cc2ccccc2-c2ccccc2)c(=O)n1CC1CCNCC1
7.8 (≈ 3.42 µg/mL)	O=C1c2ccccc2N(Cc2ccc(-c3ccccc3)cc2)C(=O)CN1CC1CCCCC1
3.9 (≈ 1.84 µg/mL)	O=C1c2cc(Cl)ccc2N(Cc2ccc(-c3ccccc3)cc2)C(=O)CN1CC1CCCCC1
15.6 (≈ 5 µg/mL)	CCn1c(=O)n(CC2CCCCC2)c(=O)c2cc(Cl)ccc21
7.8 (≈ 3.69 µg/mL)	O=C1c2cc(Cl)ccc2N(Cc2ccccc2-c2ccccc2)C(=O)CN1CC1CCCCC1
15.6 (≈ 5.66 µg/mL)	CCCCN1C(=O)CN(CC2CCCCC2)C(=O)c2cc(Cl)ccc21
15.6 (≈ 6.19 µg/mL)	O=C1c2cc(Cl)ccc2N(Cc2ccccc2)C(=O)CN1CC1CCCCC1
